Results published in ChEMBL document CHEMBL4513216, “Probing the Open Global Health Chemical Diversity Library for Multistage-Active Starting Points for Next-Generation Antimalarials” (ACS Infect Dis, 2020).

Assay: Toxicity liver stage against HepG2, at 10uM
Type: cell-based
Parameters: test concentration 10 uM, cell line HepG2-A16-CD81EGFP
Conditions: human, HepG2-A16-CD81EGFP cells; read-out: INHIBITION
In short: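 Uninfected HepG2-A16-CD81EGFP cells, 3 × 10^3 per well, 1536-well, plated on prespotted compound at 10 μM final, parasite-free screening media added to match infected plates; puromycin 10 μM positive, DMSO 0.5% negative; run in parallel with 48 h PbLuc assay at 37 °C, 5% CO2; viability by CellTiter-Glo luminescence, normalized to controls.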

SMILES	cytotoxicity at 10 µM
O=C([C@H]1C[C@H]2OCC[C@H]2N(CC2CCOCC2)C1)N1CCCCO1	-73.9%
Cc1cc(CN2CCN(C(=O)CCc3cccc(F)c3F)CC2)on1	-6.16%
CS(=O)(=O)CCSCc1cc(F)cc2cccnc12	-1.46%
CCc1ccc(CC)c(NCc2cnc(N3CCOCC3)nc2)c1	0.898%
COC1CCCN(C2CCN(c3cccc(-c4csc(C)n4)c3)CC2)C1 (stereo unspecified)	0.929%
O=C(NCC(O)c1cccc(F)c1)c1sccc1OC(F)F (stereo unspecified)	0.547%
COc1ccc(C(NCc2cccc(C#N)c2)C(C)C)cc1 (stereo unspecified)	17%
Fc1ccc(C(CNc2ccncn2)N2CCCC2)cc1 (stereo unspecified)	15.9%
Cc1nc(CN2CCCC(NCCCc3ccccc3)C2)no1 (stereo unspecified)	-3.9%
COc1ccc(-c2noc(CN3CC(n4cccn4)C3)n2)c(OC)c1	-11.2%
C[C@]1(O)CN(CCO)CC[C@@H]1Oc1cccc(F)c1	-6%
OCC1CCCN(c2ncnc3c2Cc2ccccc2OC3)C1 (stereo unspecified)	1.44%
COc1ccc(CC(=O)N2CCCN(c3ccc(C#N)cc3)CC2)cc1	-1.95%
O=C(c1ccc[nH]1)N1CCn2cc(CN3CCCC3)nc2C1	3.09%
COc1ccc(-c2cc(C3CCCCCN3S(=O)(=O)N(C)C)on2)cc1 (stereo unspecified)	2.24%
CN(CCC1CCOCC1)C(=O)C1CCC(=O)N(Cc2ccccn2)C1 (stereo unspecified)	-2.06%
Cc1ccc(C(=O)N2CCCC3(C2)C(=O)N(C)c2ccccc23)c(=O)[nH]1 (stereo unspecified)	-7.52%
CC(c1nc(-c2cccnc2)no1)N(C)CCCOc1ccccc1 (stereo unspecified)	-2.14%
O=C(NCCNC(=O)C1CCN(CC(F)(F)F)CC1)c1ccoc1	5.09%
Cc1nnc(N2C[C@@H](Oc3ccccn3)[C@H]3OCCC[C@H]32)s1	-5%
COCCC(=O)N1CCC(Nc2ncc(Br)cn2)CC1	-2.46%
CC(NC(=O)CCc1nc(C(C)(C)C)no1)c1nnc2n1CCC2 (stereo unspecified)	12%
Cc1cnn(CC2CCCCN2CC(=O)Nc2cccnc2)c1 (stereo unspecified)	3.5%

SMILES	cytotoxicity at 10 µM
CCn1nc(C)c(C(=O)NCc2csc(C3CC3)n2)c1C	20.5%
COCCNC(=O)NCc1cccc(-n2ccnc2)c1	16.1%
CC1CN(C(=O)CN(Cc2ccco2)C2CC2)CCO1 (stereo unspecified)	3.97%
CNC(=O)[C@@]12CCC3(CCN(S(=O)(=O)C4CC4)CC3)[C@@H]1CN(C(C)=O)C2	-0.201%
COCCC(=O)NCc1ccc(-c2ccccc2C(=O)O)cn1	1.92%
O=C(c1cnc2[nH]c(=O)[nH]c(=O)c2c1)N1CCCC1C1CCCCC1 (stereo unspecified)	-5.94%
CCOCC1CC2(CCN(C(=O)C3CC=CC3)CC2)CO1 (stereo unspecified)	1.5%
COCCS(=O)(=O)N1CCN(c2cccc(O)c2)CC1	5.33%
COCC(=O)N1CCC(c2nccn2CC2CC2)CC1	-14.6%
Cc1cccc(CN2CCC3(CC(C(=O)NCC(C)C)=NO3)C2)c1 (stereo unspecified)	4.66%
Cc1ccc(-c2c[nH]c([C@@H]3COCCN3Cc3ncc[nH]3)n2)cc1	0.835%
Cc1ccc(CNCc2nnc3n2CCCC3C(F)(F)F)o1 (stereo unspecified)	19.5%
Cc1nccn1CCCN1CCC2(CCC(=O)N(CC3CC3)C2)CC1	3.12%
CCOCCNC(=O)c1cccnc1Sc1cc(OC)ccc1OC	0.354%
CNC(=O)CCNC(=O)c1cc(Br)c2c(c1)OCCO2	3.82%
COCc1nc(C(=O)N2CCCC2c2cccs2)cs1 (stereo unspecified)	-5.16%
O=C(N1CCCC(n2cncn2)C1)C1(c2cccc(F)c2)CCCC1 (stereo unspecified)	3.39%
Cc1cnc(CN(Cc2ccc(C#N)cc2F)C2CCN(C)C2)o1 (stereo unspecified)	0.172%
CSC(C)C(=O)NS(=O)(=O)c1ccc(F)c(C(F)(F)F)c1 (stereo unspecified)	-6.52%
Cc1ccccc1CS(=O)(=O)NCCCN1CCCCC1	19.4%
CN(Cc1ccccc1)C1COC2(CCN(Cc3nccs3)CC2)C1 (stereo unspecified)	-19.5%
CCc1ccc(CN2CCN(c3cccc(OC)c3)C(=O)C2)nc1	1.76%
CC1(C)CN(C(=O)Nc2ccc(Cn3cccn3)cc2)CCO1	45.1%

SMILES	cytotoxicity at 10 µM
CN1C[C@@H](C(=O)N(C)C)[C@@]2(CCc3ccccc3C(=O)N2)C1	1.2%
Cc1cccc(S(=O)(=O)NC(=O)CCc2cscn2)c1	0.983%
CC(CC#N)n1ccc(C(F)(F)F)n1 (stereo unspecified)	-8.88%
COc1ccccc1OCCC(=O)N1CCCC1Cn1cccn1 (stereo unspecified)	-5.19%
CCOCC1CN(S(=O)(=O)C2CC2)Cc2nn(C)cc21 (stereo unspecified)	-112%
CC(c1nccs1)n1cc(-c2cc(CN3CCCCC3)cs2)nn1 (stereo unspecified)	1.22%
c1ccc(N2CCCC3(CCN(Cc4nccs4)C3)C2)nc1 (stereo unspecified)	6.94%
Cn1cnc2c1C(COCC1CCOCC1)CN(C(=O)c1ccco1)C2 (stereo unspecified)	-75.5%
COc1ccccc1C(C)Nc1ncc(C(N)=O)cc1Cl (stereo unspecified)	8.74%
Cn1cc(-c2nc(C(=O)N3CCCC3Cn3cccn3)cs2)cn1 (stereo unspecified)	-9.25%
O=C(N1CCN(CCO)CC1)C1(O)Cc2ccccc2C1	-2.92%
CN1CCN(c2ccc(NC(=O)c3ccccn3)c(C(F)(F)F)c2)CC1	0.753%
CC[C@H]1CN2CC[C@H]1C[C@@H]2CNC(=O)NC1CCCCC1	0.91%
O=C(c1ccc(F)cc1)N1CCN2C[C@H](OCc3ccccn3)C[C@H]2C1	2.8%
Cn1ccnc1CN1CCN(CC(=O)NCC(F)(F)F)CC1	-10%
Cn1c(N)c2c(=O)n(C)c(-c3ccc(Cl)cc3Cl)cc2c(C#N)c1=O	-5.43%
O=C1CC(NS(=O)(=O)c2ccc(F)c(Cl)c2)CN1 (stereo unspecified)	6.32%
O=C(NCCn1nc2ccccn2c1=O)c1cccc2[nH]ncc12	-0.472%
CCC(C)N1CCC(Oc2ccc(C(=O)NCCN(C)C)cc2Cl)CC1 (stereo unspecified)	-2.09%
C[C@H]1C[C@H]2CN(C(=O)C3=CCCCC3)CC[C@H]2O1	4.76%
Cc1nn(C)c(C)c1C1CCCN1c1ncnc2sccc12 (stereo unspecified)	44.1%
Cc1nc(CN2C(=O)CCC23CCN(Cc2ccco2)CC3)cs1	-105%
CC(=O)NCCCNC(=O)Nc1ccccc1-n1nc(C)cc1C	6.57%

SMILES	cytotoxicity at 10 µM
Cc1ccc(N2CCCC(NCc3cccs3)C2)nn1 (stereo unspecified)	-33%
CC(Nc1cccc(CN2CCOC2=O)c1)C(=O)Nc1ccccc1 (stereo unspecified)	-6.42%
COc1ccc(F)c(NCc2ccc(C(=O)N(C)C)[nH]2)c1	7.31%
O=C(Nc1ccnc(OC2CCOC2)c1)c1ccccc1Cl (stereo unspecified)	8.5%
CCN1CC2(CC1=O)CN(C(C)=O)CCN(C(=O)NC)C2 (stereo unspecified)	-3.62%
O=C(c1cscn1)N1C[C@H](OCc2cccnc2)[C@H]2COC[C@H]21	-2.07%
CCOCC1CN(Cc2ccoc2)Cc2nn(C)cc21 (stereo unspecified)	-2.8%
Cc1ccc(CCNC(=O)NCCCC(N)=O)c(C)c1	5.71%
CN(CC(O)CO)C(=O)c1coc(COc2cccc(F)c2)n1 (stereo unspecified)	-149%
COc1ncc(CN(C)C2CCN(C(C)C)CC2)cn1	5.15%
CN(C)c1ccc(CN2C[C@@H]3CC[C@H]2CN(C2CCOCC2)C3)cn1	-3.62%
COc1c[nH]c(C(=O)N2CCN(c3ccccc3)CC2)cc1=O	0.0868%
Cc1cc(CC2COc3ccccc3C2)cnc1N (stereo unspecified)	0.873%
CC(Cn1cccn1)NC(=O)NCCCN1CCc2ccccc21 (stereo unspecified)	-0.449%
O=C(CN1CCN(c2ccccc2F)CC1)Nc1ccc(Cl)cn1	4.04%
CCOCC(O)CN1CCN(C(=O)c2ccc(C)nc2)CC1 (stereo unspecified)	0.661%
O=C1CC[C@@H]2[C@@H](CCN2C(=O)C2CCOCC2)N1CC1CC1	10.9%
Cc1ccc(CN(Cc2ncc[nH]2)C2CC(C)(C)NC(C)(C)C2)o1	-15.2%
CCC(=O)Nc1ccc(OCC(=O)N(C)C(C)c2ccon2)cc1 (stereo unspecified)	5.22%
CCS(=O)(=O)Cc1nc(-c2cnn3c(C)cc(C)nc23)no1	-4.79%
CN(Cc1cc[nH]n1)C(=O)c1cn(Cc2c(F)cccc2F)nn1	7.29%
CC(O)(CNC(=O)c1c(F)cccc1Cl)C1CC1 (stereo unspecified)	-8.87%
CSCC(=O)N1CCCN(c2ccncc2C)CC1	-6.09%

SMILES	cytotoxicity at 10 µM
CCN(CC1CCOC1)S(=O)(=O)Cc1ccccc1Cl (stereo unspecified)	-0.768%
Cc1cc(C)n(C2CN(CC(=O)NC3CCOCC3)C2)n1	-3.92%
Cc1csc(N2CCN(CC(=O)Nc3nncs3)CC2C)n1 (stereo unspecified)	-7.44%
CCC(O)CN(c1ccccc1)S(=O)(=O)c1cnc(C)s1 (stereo unspecified)	-45.6%
CN(Cc1cccs1)C(=O)Cn1cc(NC(=O)C(C)(C)C)cn1	-3.52%
Cc1noc(C)c1CN1CCN(Cc2cccnc2)c2ncccc2C1	-67.1%
Cc1cc(C(F)(F)F)cc(=O)n1CCCn1cnnn1	1.16%
CS(=O)(=O)CCSc1cccc(C#N)c1	-5.61%
CNc1cc(N2CCCC2CNCc2cscn2)ncn1 (stereo unspecified)	-0.426%
CCCN1CCCn2c(nc(CNC(=O)N3CCCC3)cc2=O)C1	12.1%
O=C(NCc1cccs1)[C@H]1CC[C@@H]2[C@@H](CCN2c2ncccn2)O1	-24.2%
COCCC(=O)N1CCc2nc(N3CCOCC3)nc(NC(C)C)c2C1	-108%
CN(C)c1cc2c(nn1)CCN(C(=O)Cc1ccc3c(c1)CCC3)C2	-5.98%
O=C(N1CCCC(n2cncn2)C1)C1(c2cccc(F)c2)CCC1 (stereo unspecified)	0.322%
CC(c1ccccc1)n1c(SCC(=O)O)nnc1-c1ccccc1Cl (stereo unspecified)	1.31%
CC(C)[C@@H]1CN(C(=O)NCc2ccco2)C[C@H]1N(C)C	12.7%
c1ccn(Cc2nnc3n2CCCN(c2cnccn2)C3)c1	-2.2%
Cc1ccc(F)c2c1N(C(=O)c1ccc(S(C)(=O)=O)cc1)CCC2	2.97%
CCCN(Cc1ccc(OC)nc1)Cc1ccccc1OC	-5.85%
